Assay results: ChEMBL document CHEMBL1125934, “Targeting 5'-deoxy-5'-(methylthio)adenosine phosphorylase by 5'-haloalkyl analogues of 5'-deoxy-5'-(methylthio)adenosine” (J Med Chem, 1991)
One block for each molecule: values may come before it.

How the values were obtained:
[1] = molecular target: T1, S-methyl-5'-thioadenosine phosphorylase (Mus musculus) (UniProt Q9CQ65); experiment: The ability to act as substrates for MTA phosphorylase activity was determined by using a mouse liver enzyme preparation; format: functional, tissue-based; parameters: concentration or dose not given beside the values
T1 sequence (whole entry): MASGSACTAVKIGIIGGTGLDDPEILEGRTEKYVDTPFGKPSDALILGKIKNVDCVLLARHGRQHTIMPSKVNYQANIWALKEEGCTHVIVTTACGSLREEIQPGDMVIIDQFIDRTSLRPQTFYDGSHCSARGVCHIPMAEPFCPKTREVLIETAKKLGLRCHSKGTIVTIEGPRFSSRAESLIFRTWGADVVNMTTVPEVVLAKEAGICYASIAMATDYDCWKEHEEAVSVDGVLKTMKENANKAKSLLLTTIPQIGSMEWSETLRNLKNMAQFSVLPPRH
Outline: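 Mouse liver MTA phosphorylase preparation, spectrophotometric assay. The analogue was used as substrate and the absorbance change at λ 305 was read after a 10-min incubation. Activity is expressed relative to MTA as control substrate. Duplicate samples, agreeing within 15%.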

L1210 [2] = experiment: Effect of compound on spermine(SPM) polyamine pool in L1210 murine leukemia cells expressed in terms of nmol/10e6 cells; format: functional, Mus musculus
[3] = molecular target: T2, S-methyl-5'-thioadenosine phosphorylase (Mus musculus, UniProt Q9CQ65); experiment: The inhibitory constant(Ki) for MTA phosphorylase activity was determined by using a mouse liver enzyme preparation
T2 sequence (Q9CQ65 whole entry): T1 sequence (whole entry)
Outline: (§1)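 Mouse liver MTA phosphorylase preparation. Conversion of [methyl-³H]MTA to [methyl-³H]MTRP was measured in the presence of analogue. Ki was derived from Lineweaver-Burk plots. Duplicate samples, agreeing within 15%.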

L1210 [4] = experiment: The concentration required to inhibit cell growth by 50% was measured on L1210 Leukemic cell line of mouse(48h after exposure); format: functional, cell-based; conditions: L1210, 48 h
Outline: (§2)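 Suspension cultures in RPMI 1640 with 10% Nu Serum, seeded at 0.3×10^5 cells/mL. Compounds were dissolved fresh in DMSO, diluted in serum-free medium, and tested at 0.1-1000 µM for 48 h (about 4 doublings). Cells were counted by Coulter counter and the 50% growth-inhibitory concentration determined.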

[5] = molecular target: Adenosylhomocysteinase (Bos taurus) (UniProt Q3MHL4); experiment: Percentage enzyme activity remaining was measured by the inhibition S-adenosyl-L-homocysteine hydrolase from bovine liver at 0.01 uM
Adenosylhomocysteinase (Bos taurus), sequence (Q3MHL4 whole entry, looked up): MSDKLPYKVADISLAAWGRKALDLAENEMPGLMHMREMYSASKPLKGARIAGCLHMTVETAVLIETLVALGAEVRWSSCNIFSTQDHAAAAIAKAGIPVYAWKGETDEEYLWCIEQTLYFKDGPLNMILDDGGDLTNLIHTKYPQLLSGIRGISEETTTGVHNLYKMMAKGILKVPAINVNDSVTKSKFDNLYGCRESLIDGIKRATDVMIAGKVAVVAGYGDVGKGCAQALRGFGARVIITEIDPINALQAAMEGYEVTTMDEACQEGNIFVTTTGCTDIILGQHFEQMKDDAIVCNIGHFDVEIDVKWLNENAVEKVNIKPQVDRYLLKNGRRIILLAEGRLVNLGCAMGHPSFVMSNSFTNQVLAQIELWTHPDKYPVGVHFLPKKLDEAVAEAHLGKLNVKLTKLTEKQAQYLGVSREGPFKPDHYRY

MOLT-4 = experiment: The concentration required to inhibit cell growth by 50% was measured on human MOLT-4 cells (96h after exposure); format: functional, cell-based; conditions: MOLT-4, 96 h
Outline: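 MOLT-4 suspension culture in RPMI 1640 with 10% Nu Serum, seeded at 0.3×10^5 cells/mL. Compounds were freshly dissolved in DMSO, diluted in serum-free medium, and tested at 0.1-1000 µM for 96 h (about 4 doublings). Cells were counted electronically (Coulter) and the 50% growth-inhibitory concentration determined.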

L1210 [6] = experiment: Effect of compound on putrescine(PUT) polyamine pool in L1210 murine leukemia cells expressed in terms of nmol/10e6 cells; format: functional, Mus musculus
L5178Y [7] = experiment: The concentration required to inhibit cell growth by 50% was measured on L5178Y Leukemic cell line of mouse(48h after exposure); format: functional, cell-based; outline: as §2
L5178Y [8] = experiment: Effect of compound on spermine(SPM) polyamine pool in L5178Y murine leukemia cells expressed in terms of nmol/10e6 cells; format: functional, Mus musculus
L5178Y [9] = experiment: Effect of compound on putrescine(PUT) polyamine pool in L5178Y murine leukemia cells expressed in terms of nmol/10e6 cells; format: functional, Mus musculus
CCRF-CEM = experiment: The concentration required to inhibit cell growth by 50% was measured on human CCRF-CEM cells (96h after exposure); format: functional, cell-based
Outline: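 CCRF-CEM cells grown in 10% horse serum, seeded at 0.3×10^5 cells/mL. Compounds were freshly dissolved in DMSO, diluted in serum-free medium, and tested at 0.1-1000 µM for 96 h (about 4 doublings). Cells were counted by Coulter counter and the concentration giving 50% growth inhibition determined.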

L1210 [10] = experiment: Effect of compound on spermidine(SPD) polyamine pool in L1210 murine leukemia cells expressed in terms of nmol/10e6 cells; format: functional, Mus musculus
L5178Y [11] = experiment: Effect of compound on spermidine(SPD) polyamine pool in L5178Y murine leukemia cells expressed in terms of nmol/10e6 cells; format: functional, Mus musculus
L5178Y [12] = experiment: Effect of compound on putrescine(PUT) polyamine pool in L5178Y murine leukemia cells expressed as nmol/10e6 cells; format: functional, Mus musculus
[13] = compound: CSC[C@H]1O[C@@H](n2cnc3c(N)ncnc32)[C@H](O)[C@@H]1O; experiment: The inhibitory constant for MTA phosphorylase activity was determined by using a mouse liver enzyme preparation; format: functional, tissue-based; outline: as §1

Molecule: Nc1ncnc2c1ncn2C1O[C@H](CSCCCl)[C@@H](O)[C@H]1O (some centres not stated)
Control [1]: 35%

Molecule: Nc1ncnc2c1ncn2C1O[C@H](CSCCF)[C@@H](O)[C@H]1O (some centres not stated)
Activity (L1210 [2]): 0.86
IC50 (L1210 [4]): 150 µM
Activity [5]: 102%
IC50 (MOLT-4): 10 µM
Control [1]: 64%
Activity (L1210 [6]): 0.56
IC50 (L5178Y [7]): 60 µM
Activity (L5178Y [8]): 1.43
Activity (L5178Y [9]): 0.27 nmol/10e6 cells
IC50 (CCRF-CEM): 75 µM
Activity (L1210 [10]): 1.95
Activity (L5178Y [11]): 1.55

Molecule: Nc1ncnc2c1ncn2C1O[C@H](CSCCBr)[C@@H](O)[C@H]1O (some centres not stated)
Control [1]: 38%

Molecule: Nc1ncnc2c1ncn2C1O[C@H](CSCCO)[C@@H](O)[C@H]1O (some centres not stated)
Activity (L1210 [2]): 0.58
IC50 (L1210 [4]): 1000 µM
IC50 (MOLT-4): 40 µM
Control [1]: 34%
Activity (L1210 [6]): 0.75
IC50 (L5178Y [7]): 500 µM
Activity (L5178Y [8]): 1.5
Activity (L5178Y [9]): 0.66 nmol/10e6 cells
IC50 (CCRF-CEM): 100 µM
Activity (L1210 [10]): 1.17
Activity (L5178Y [11]): 1.9

B1: S-methyl-5'-thioadenosine phosphorylase (Mus musculus), Q9CQ65 (protein)
chain: T1 sequence (whole entry)
Km [13]: 1.3 µM

Second part, led by results:

Ki [3]: 4 µM
IC50 (L1210 [4]): 600 µM
Activity [5]: 97%
IC50 (MOLT-4): 25 µM
Control [1]: 66%
IC50 (CCRF-CEM): 160 µM
Molecule: Nc1ncnc2c1ncn2C1O[C@H](CSCCCF)[C@@H](O)[C@H]1O (some centres not stated)
Activity (L1210 [2]): 0.44
Activity (L1210 [6]): 0.34
IC50 (L5178Y [7]): 600 µM
Activity (L5178Y [8]): 1.07
Activity (L5178Y [9]): 0.36 nmol/10e6 cells
Activity (L1210 [10]): 0.99
Activity (L5178Y [11]): 1.79

Ki [3]: 1.7 µM
IC50 (L1210 [4]): 1000 µM
Activity [5]: 100%
IC50 (MOLT-4): 45 µM
Control [1]: 102%
IC50 (CCRF-CEM): 160 µM
Molecule: CCCSC[C@H]1OC(n2cnc3c(N)ncnc32)[C@H](O)[C@@H]1O (some centres not stated)
Activity (L1210 [2]): 0.41
Activity (L1210 [6]): 0.26
IC50 (L5178Y [7]): 500 µM
Activity (L5178Y [8]): 1
Activity (L5178Y [9]): 0.25 nmol/10e6 cells
Activity (L1210 [10]): 0.57
Activity (L5178Y [11]): 1.18

IC50 (L1210 [4]): 850 µM
Activity [5]: 101%
IC50 (MOLT-4): 11 µM
Control [1]: 100%
IC50 (CCRF-CEM): 150 µM
Molecule: CSC[C@H]1O[C@@H](n2cnc3c(N)ncnc32)[C@H](O)[C@@H]1O [METHYLTHIOADENOSINE]
Activity (L1210 [2]): 0.19
Activity (L5178Y [12]): 1.85
Activity (L1210 [6]): 1.93
IC50 (L5178Y [7]): 200 µM
Activity (L5178Y [8]): 0.43
Activity (L1210 [10]): 1.22
Activity (L5178Y [11]): 2.79

Ki [3]: 1.9 µM
IC50 (L1210 [4]): 800 µM
Activity [5]: 99%
IC50 (MOLT-4): 20 µM
Control [1]: 95%
IC50 (CCRF-CEM): 200 µM
Molecule: CCSC[C@H]1OC(n2cnc3c(N)ncnc32)[C@H](O)[C@@H]1O (some centres not stated)
Activity (L1210 [2]): 0.54
Activity (L1210 [6]): 0.77
IC50 (L5178Y [7]): 250 µM
Activity (L5178Y [8]): 1.29
Activity (L5178Y [9]): 0.69 nmol/10e6 cells
Activity (L1210 [10]): 1.01
Activity (L5178Y [11]): 1.75
